Assay results: ChEMBL document CHEMBL1123391, “Synthesis and investigation of the beta-adrenoceptor agonist and platelet antiaggregatory properties of 1,7,8-trisubstituted 2,3,4,5-tetrahydro-1H-2-benzazepine analogues of trimetoquinol” (J Med Chem, 1986)

Key:
Format in all cases: functional, organism-based
Homo sapiens [1] = species: Homo sapiens; experiment: Inhibitory activity against thrombin (0.03 U/mL) induced aggregation in Human Platelets
Method in brief: (§1)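 Washed platelets from drug-free (≥10 days) human volunteers, suspended in modified Tyrode's solution pH 7.4 at 3 × 10^8/mL. Compound preincubated 3 min at 37 °C before agonist addition. Aggregation read turbidometrically (Born method, Mustard modification) in a dual-channel aggregometer. Values mean ± SEM from four to six donors; tested up to 400 μM.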

Homo sapiens [2] = species: Homo sapiens; experiment: Inhibitory activity against endoperoxide (U-46,619 2 uM) induced aggregation in Human Platelets; method in brief: as §1
Homo sapiens [3] = species: Homo sapiens; experiment: Inhibitory activity against phospholipase C (PLC 0.05 U/mL) induced aggregation in Human Platelets; method in brief: as §1
Homo sapiens [4] = species: Homo sapiens; experiment: Inhibitory activity against thrombin (0.03 U/mL) induced aggregation in Human Platelets; NI is No Inhibitory activity up to a concentration of 400 uM; method in brief: as §1
Homo sapiens [5] = species: Homo sapiens; experiment: Inhibitory activity against endoperoxide (U-46,619 2 uM) induced aggregation in Human Platelets; NI is No Inhibitory activity up to a concentration of 400 uM; method in brief: as §1

IC50 (Homo sapiens [1]) [µM] | IC50 (Homo sapiens [2]) [µM] | IC50 (Homo sapiens [4]) | IC50 (Homo sapiens [5]) | SMILES | IC50 (Homo sapiens [3]) [µM]
150 | 0.14 |  |  | COc1cc(C[C@H]2NCCc3cc(O)c(O)cc32)cc(OC)c1OC | 175
 |  | No inhibition | No inhibition | COc1cc(CC2NCCCc3cc(O)c(O)cc32)cc(OC)c1OC (configuration not stated) | 30
 |  | No inhibition | No inhibition | COc1cc(CC2NCCCc3cc4c(cc32)OCO4)cc(OC)c1OC (configuration not stated) | 3
50 | 11 |  |  | COc1cc(C[C@@H]2NCCc3cc(O)c(O)cc32)cc(OC)c1OC [TRETOQUINOL] | 50
